For test [1], the target named is T1, Receptor-type tyrosine-protein phosphatase F (Homo sapiens, UniProt P10586). The test is described as follows: Inhibition of human recombinant LAR at 20 ug/mL. The method in brief: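 Single-concentration test at 20 µg/mL. Recombinant LAR (300 nM) was preincubated 10 min with compound at pH 8.0 (Tris/NaCl/EDTA/DTT). Hydrolysis of 2 mM pNPP (stock in substrate buffer) was then followed at pH 6.0 MES buffer, room temperature. Initial rate was taken at 405 nm and expressed as % inhibition.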
T1 sequence (P10586 whole entry): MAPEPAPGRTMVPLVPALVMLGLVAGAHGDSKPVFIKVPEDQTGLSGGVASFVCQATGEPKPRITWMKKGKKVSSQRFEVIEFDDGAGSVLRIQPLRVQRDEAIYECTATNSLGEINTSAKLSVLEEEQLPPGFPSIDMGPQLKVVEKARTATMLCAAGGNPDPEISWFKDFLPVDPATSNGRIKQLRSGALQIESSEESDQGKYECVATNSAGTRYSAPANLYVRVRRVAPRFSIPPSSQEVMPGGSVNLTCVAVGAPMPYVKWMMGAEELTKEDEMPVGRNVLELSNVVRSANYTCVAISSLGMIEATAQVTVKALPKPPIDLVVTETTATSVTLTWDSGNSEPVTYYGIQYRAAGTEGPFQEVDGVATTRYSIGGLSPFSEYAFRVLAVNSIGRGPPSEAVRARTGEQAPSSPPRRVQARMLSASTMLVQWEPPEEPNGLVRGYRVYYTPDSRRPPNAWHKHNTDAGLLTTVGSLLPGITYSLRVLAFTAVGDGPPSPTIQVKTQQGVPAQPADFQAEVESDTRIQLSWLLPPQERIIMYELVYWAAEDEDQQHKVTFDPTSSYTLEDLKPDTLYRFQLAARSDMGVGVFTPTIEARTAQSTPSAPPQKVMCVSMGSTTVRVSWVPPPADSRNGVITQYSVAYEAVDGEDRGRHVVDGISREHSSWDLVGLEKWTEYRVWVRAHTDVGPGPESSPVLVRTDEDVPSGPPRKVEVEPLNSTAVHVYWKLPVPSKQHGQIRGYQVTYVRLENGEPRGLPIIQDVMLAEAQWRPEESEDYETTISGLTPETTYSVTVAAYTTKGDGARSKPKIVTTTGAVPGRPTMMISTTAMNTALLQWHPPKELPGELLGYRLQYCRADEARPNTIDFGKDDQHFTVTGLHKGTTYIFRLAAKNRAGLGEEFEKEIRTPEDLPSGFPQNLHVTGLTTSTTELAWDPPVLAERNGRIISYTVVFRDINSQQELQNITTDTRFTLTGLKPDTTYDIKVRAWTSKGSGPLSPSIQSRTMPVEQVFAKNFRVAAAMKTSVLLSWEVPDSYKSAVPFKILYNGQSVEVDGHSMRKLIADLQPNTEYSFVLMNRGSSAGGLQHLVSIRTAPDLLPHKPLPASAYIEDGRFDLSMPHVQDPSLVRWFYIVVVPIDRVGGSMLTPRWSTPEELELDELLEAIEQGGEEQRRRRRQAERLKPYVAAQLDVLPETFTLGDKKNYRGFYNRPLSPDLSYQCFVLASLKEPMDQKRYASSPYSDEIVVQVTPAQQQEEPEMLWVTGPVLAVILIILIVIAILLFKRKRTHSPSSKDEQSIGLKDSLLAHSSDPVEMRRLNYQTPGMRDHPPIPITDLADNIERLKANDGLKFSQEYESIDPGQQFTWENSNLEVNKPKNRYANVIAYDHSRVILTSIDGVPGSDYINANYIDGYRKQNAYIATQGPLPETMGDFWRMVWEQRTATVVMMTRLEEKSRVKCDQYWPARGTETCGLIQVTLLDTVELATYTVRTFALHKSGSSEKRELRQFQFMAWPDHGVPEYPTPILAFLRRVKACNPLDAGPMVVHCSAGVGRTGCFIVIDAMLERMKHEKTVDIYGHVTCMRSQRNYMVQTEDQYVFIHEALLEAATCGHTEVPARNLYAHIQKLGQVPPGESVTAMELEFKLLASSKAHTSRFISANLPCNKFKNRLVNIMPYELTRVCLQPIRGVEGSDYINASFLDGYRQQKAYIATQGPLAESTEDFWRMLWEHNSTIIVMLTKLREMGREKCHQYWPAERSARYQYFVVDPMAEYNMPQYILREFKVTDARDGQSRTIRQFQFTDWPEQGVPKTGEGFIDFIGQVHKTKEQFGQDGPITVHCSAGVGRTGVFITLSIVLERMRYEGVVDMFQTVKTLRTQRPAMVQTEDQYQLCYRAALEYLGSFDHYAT

For test [2], the target named is T1, Receptor-type tyrosine-protein phosphatase F. Kind of test: Inhibition of dialyzed human LAR assessed as recovery of enzyme activity at 20 uM after 24 hrs. The method, boiled down: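 LAR (1500 nM) was preincubated 10 min at pH 8.0 with 20 µM inhibitor or 2% DMSO, then dialyzed against enzyme buffer. Aliquots were withdrawn at set times up to 24 h and assayed for pNPP phosphatase activity at pH 6.0, read at 405 nm.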

For test [3] the target is unchanged. Kind of test: Inhibition of human recombinant LAR.
The target of test [4] is T2, Tyrosine-protein phosphatase non-receptor type 2 (Homo sapiens, UniProt P17706).
T2 sequence (P17706 whole entry): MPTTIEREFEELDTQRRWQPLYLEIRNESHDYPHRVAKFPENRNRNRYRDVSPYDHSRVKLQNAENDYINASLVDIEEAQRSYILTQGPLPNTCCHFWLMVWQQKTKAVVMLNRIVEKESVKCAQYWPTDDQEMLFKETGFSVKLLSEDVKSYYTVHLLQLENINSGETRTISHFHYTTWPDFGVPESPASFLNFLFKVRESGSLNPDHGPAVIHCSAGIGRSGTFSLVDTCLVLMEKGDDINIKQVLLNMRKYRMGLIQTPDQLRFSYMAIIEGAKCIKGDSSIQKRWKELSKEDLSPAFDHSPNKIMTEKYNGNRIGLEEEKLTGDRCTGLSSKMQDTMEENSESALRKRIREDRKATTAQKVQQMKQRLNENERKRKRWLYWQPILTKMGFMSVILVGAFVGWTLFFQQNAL
The test is described as follows: Inhibition of TCPTP.

Test [5] addresses T1, Receptor-type tyrosine-protein phosphatase F. The test is described as follows: Inhibition of LAR. The method in brief:
(§1)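 Recombinant LAR (300 nM) was preincubated 10 min with inhibitor in DMSO in pH 8.0 buffer (50 mM Tris, 50 mM NaCl, 2 mM EDTA, 2 mM DTT). Reaction was started with pH 6.0 MES substrate buffer holding 2 mM pNPP, at room temperature. pNP release was read continuously at 405 nm, using the initial linear rate. IC50 came from a Hill-equation nonlinear fit, mean ± SD of three replicates.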

Test [6] has the same target. The test is described as follows: Inhibition of human recombinant LAR upto 100 uM. The conditions noted are these: in the assay text read “at 20 ug/mL” for “upto 100 uM”. The method, boiled down: as §1
Test [7] is described as follows: Inhibition of Yersinia PTPase. Also on record: species or system Yersinia sp.
Test [8] addresses T3, Tyrosine-protein phosphatase non-receptor type 1 (Homo sapiens, UniProt P18031).
T3 sequence (P18031 whole entry): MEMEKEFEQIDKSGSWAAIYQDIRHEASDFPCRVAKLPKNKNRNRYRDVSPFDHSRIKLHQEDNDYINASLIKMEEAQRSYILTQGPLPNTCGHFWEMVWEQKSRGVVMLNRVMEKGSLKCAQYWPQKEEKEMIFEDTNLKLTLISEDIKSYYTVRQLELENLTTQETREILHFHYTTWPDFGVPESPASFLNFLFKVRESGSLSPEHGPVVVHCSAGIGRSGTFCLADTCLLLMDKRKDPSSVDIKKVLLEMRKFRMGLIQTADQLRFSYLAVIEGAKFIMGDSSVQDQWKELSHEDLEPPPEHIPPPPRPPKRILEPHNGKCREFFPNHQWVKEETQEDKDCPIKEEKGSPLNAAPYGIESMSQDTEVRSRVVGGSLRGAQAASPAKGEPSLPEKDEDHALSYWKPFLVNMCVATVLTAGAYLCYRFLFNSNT
Kind of test: Inhibition of PTP1B.

In test [9] the target is T4, Receptor-type tyrosine-protein phosphatase C (Homo sapiens, UniProt P08575).
T4 sequence (P08575 whole entry): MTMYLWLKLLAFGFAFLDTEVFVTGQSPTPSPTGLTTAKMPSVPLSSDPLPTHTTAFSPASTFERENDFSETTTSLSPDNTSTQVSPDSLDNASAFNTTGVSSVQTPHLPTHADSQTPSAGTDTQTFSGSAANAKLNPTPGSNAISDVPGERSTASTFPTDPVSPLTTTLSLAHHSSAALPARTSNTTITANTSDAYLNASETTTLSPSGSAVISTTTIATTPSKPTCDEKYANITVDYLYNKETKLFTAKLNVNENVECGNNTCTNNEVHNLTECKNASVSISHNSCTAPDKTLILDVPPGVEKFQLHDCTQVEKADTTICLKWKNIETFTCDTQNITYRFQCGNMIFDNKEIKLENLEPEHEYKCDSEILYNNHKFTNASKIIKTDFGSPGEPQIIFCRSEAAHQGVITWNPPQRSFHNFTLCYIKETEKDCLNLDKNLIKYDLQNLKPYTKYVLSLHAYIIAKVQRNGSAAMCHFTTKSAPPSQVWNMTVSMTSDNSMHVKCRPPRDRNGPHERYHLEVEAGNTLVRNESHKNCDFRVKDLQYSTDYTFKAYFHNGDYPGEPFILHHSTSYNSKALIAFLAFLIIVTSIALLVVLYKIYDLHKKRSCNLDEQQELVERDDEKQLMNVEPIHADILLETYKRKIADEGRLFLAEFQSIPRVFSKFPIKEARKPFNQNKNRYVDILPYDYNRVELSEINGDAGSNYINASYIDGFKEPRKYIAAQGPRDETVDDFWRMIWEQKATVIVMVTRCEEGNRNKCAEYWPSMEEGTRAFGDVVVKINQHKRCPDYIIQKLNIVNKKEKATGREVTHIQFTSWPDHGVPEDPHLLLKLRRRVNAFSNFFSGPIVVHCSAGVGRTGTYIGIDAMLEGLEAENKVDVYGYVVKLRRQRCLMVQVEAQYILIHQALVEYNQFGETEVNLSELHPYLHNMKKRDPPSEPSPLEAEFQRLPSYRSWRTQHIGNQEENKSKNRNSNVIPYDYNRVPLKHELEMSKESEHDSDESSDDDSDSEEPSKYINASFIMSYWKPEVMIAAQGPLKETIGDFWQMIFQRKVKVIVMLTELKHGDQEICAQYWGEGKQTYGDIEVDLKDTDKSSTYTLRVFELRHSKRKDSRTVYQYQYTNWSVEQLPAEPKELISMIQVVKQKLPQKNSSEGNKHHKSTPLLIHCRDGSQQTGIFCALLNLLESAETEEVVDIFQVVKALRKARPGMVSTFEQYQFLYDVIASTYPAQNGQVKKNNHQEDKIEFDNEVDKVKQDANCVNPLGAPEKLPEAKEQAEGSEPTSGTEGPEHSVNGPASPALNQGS
Kind of test: Inhibition of CD45.

Calls of active or inactive are those of the source. The rule behind the calls is not given here.

As usually defined, the inhibition is the drop in the measured response relative to a control, in per cent. One may read the IC50 as the concentration that inhibits the measured activity by half. For orientation: Ki means a measure of affinity in units of concentration, obtained from inhibition or displacement. Lower therefore signals a stronger hold on the target.

As for `COc1ccc2c(c1C=O)CC(O)OC2` (stereo unspecified), the inhibition in [1] turned out to be 20%. The result in test [2] was Active.

For `COc1ccc2c(c1C=O)CC(O)OC2=O` (stereo unspecified), the IC50 in test [3] was 21800 nM.

Consider `CSc1ccnc(C[S+]([O-])c2nc3cc(OC(C)C)ccc3[nH]2)c1` (stereo unspecified), for which the values for the IC50 in test [4] and in [5] were 680 nM and 18200 nM, respectively.

Take `COc1ccc2c(c1C=O)CCOC2=O`: the inhibition in test [1] is less than 5%.

`COc1ccc(C(=O)O)c(CCO)c1CO`: the inhibition in test [1] was less than 5%. Moreover, the result in [6] was inactive.

Turning to `CC(=O)NC(Cc1ccc(N(C(=O)C(=O)O)c2ccccc2C(=O)O)c2ccccc12)C(=O)NCCCCCOc1cc2ccccc2cc1C(=O)O` (stereo unspecified), the inhibition constant Ki worked out at 49 nM in [4] and 1300 nM in [5].

In test [5], `O=C(O)COc1c(C(=O)O)sc(-c2ccc(NC(=O)c3cccnc3)cc2)c1Br` came in with an IC50 of 320000 nM.

Regarding `COc1c(C=O)c2c(c3c1CC(C)(C)C3)C(=O)OC(O)C2` (stereo unspecified), the IC50 in test [3] is 1530 nM.

Regarding `COc1ccc2c(c1)CC(O)OC2=O` (stereo unspecified), the inhibition in test [1] was less than 5%.

For `COC(=O)c1ccc(OC)c(C=O)c1CC=O`, the inhibition in test [1] was less than 5%. The outcome in [6] was inactive.

As for `COC(=O)c1ccc(OC)c(CO)c1CCO`, in [1], the inhibition is less than 5%. The outcome in test [6] was inactive.

With `O=C(O)C(=O)c1ccc(OCc2cc(COc3ccc(C(=O)C(=O)O)cc3)cc(COc3ccc(C(=O)C(=O)O)cc3)c2)cc1`, it took 1700 nM to reach half-maximal inhibition in [7] (IC50).

For `O=C(O)COc1c(O)cc(-c2cc(C(F)(F)F)cc(C(F)(F)F)c2)cc1OCc1cccc(C(F)(F)F)c1`, the IC50 in test [8] was found to be 2000 nM; in test [5], 116000 nM; in test [9], 280 nM.

Values taken from ChEMBL document CHEMBL1155785 (Bioorg Med Chem, 2008).
